APP 5'UTR act = APP 5'UTR luciferase reporter activation | SH-SY5Y APP 5'UTR luciferase reporter, luminescence; zero percent = DMSO vehicle wells | activation, % at 2 µM | hit rate 1% among 190,000;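 active = activation above a set limit, based on mean plus 3 SD of controls, cut at about 140% in these data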
STAT1 act-1 = STAT1 signaling activation | NIH 3T3 STAT1-luciferase reporter, IFN-gamma, luminescence; 100% = IFN-gamma alone, no compound | activation (% of control), % at 5.5 µM | hit rate 2.6% among 200,000;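 active = activation above the screen-wide mean activation plus 3 SD, cut at about 130% in these data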
STAT3 blocker = STAT3 signaling inhibition | U3A cells, IL-6 STAT3-luciferase reporter, luminescence; host cell line lacks STAT1 | inhibition, % at 5.5 µM | hit rate 0.89% among 190,000;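 active = inhibition above the mean inhibition across all screened compounds plus 3 SD, cut at about 44% in these data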
STAT3 act-1 = increases IL-6 driven STAT3 reporter signal; U3A cells, IL-6 STAT3-luciferase reporter, luminescence; 100% = signal with IL-6 EC80 alone; activation (% of control), % at 5.6 µM; hit rate 0.91% among 190,000; AID 871;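 active = activation above the screen-wide mean of compound activation plus 3 SD, cut at about 130% in these data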
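Test system: human U3A cells carrying STAT3-luciferase construct; control set: IL-6-only wells as 100% reference; timing: compound pre-incubation 1 h before IL-6, then 6 h stimulation at 37 °C; also added: IL-6 stimulus at 33 ng/mL final; evaluation: % activation versus median of IL-6-stimulated wells; detection: reporter luminescence signal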
NF-kB neuron act = raises NF-kB expression in human neuronal cells; NF-kB reporter expression; hits give high values; fold change at 12.5 µM; hit rate 1.6% among 190,000; in the data active = fold change above about 3.3
STAT1 inh = STAT1 signaling inhibition | hit rate 0.35% among 200,000 | AID 920 | NIH 3T3 STAT1-luciferase reporter, IFN-gamma, luminescence | inhibition, % at 5.5 µM;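 active = inhibition above a set limit, the mean inhibition across all tested compounds plus 3 SD, cut at about 34% in these data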
STAT3 act-2 = confirmation of STAT3 signaling activators; shares compounds with STAT3 act-1; U3A STAT3-luciferase reporter, IL-6 potentiation, luminescence; U3A cells lack STAT1; 100 means same as IL-6 alone; potentiation (% of control), % at 5.7 µM; hit rate 64% among 1,200;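 active = percent activation of the STAT3 luciferase reporter above a set limit taken from the earlier primary screen, cut at about 130% in these data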
NFkB act STAT3ct = NF-kappaB activation in STAT3 activator counter-screen; shares compounds with STAT3 act-1; human cells, NF-kappaB reporter activation; hit rate 11% among 1,200; activation (% of control), % at 5.7 µM; in the data active = activation above about 120%;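 note: reporter induced by TNF-alpha stimulation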
STAT1 act-2 = counter-screen for STAT3 activators: STAT1 activation | shares compounds with STAT3 act-1 | NIH 3T3 STAT1-luciferase reporter, IFN-gamma, luminescence | activation (% of control), % at 5.7 µM | hit rate 13% among 1,200;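 active = activation above the solvent-only control well mean plus 3 SD, set per screening run, cut at about 120% in these data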
Large screens that a line does not name were inactive (follow-up assays come after a bar, where shown). The list is not random: actives were taken first. Their share in the collection is about 5.1%.

Clc1ccc(N2CCN(c3cnc4ccccc4n3)CC2)cc1	none
CCOC(=O)c1[nH]c2ccccc2c1NC(=S)Nc1ccccc1C	STAT3 act-1 152 | STAT3 act-2 155 | NFkB act STAT3ct inactive | STAT1 act-2 inactive
NC(=O)c1sc2nc3c(c(-c4ccco4)c2c1N)CCC3	none
COc1cccc(CC2(CO)CCCN(Cc3cc4ccccc4[nH]3)C2)c1 (stereo not drawn)	STAT3 act-1 148 | STAT3 act-2 145 | NFkB act STAT3ct inactive | STAT1 act-2 inactive
CCOc1ccccc1NC(=O)Cn1nnc(C(=O)NCc2ccco2)c1N	STAT3 act-1 138.3, NF-kB neuron act 3.68 | STAT3 act-2 inactive | NFkB act STAT3ct 141.8 | STAT1 act-2 inactive
Cc1cc(/C=C2/NC(=O)NC2=O)c(C)n1C	none
COC(=O)C1=NN(c2ccc(Cl)cc2)C2C(=O)N(c3ccccc3OC)C(=O)C12 (stereo not drawn)	none
Cc1c(C(=O)OCC(=O)N2CC(=O)Nc3ccccc32)oc2ccc(Br)cc12	none
CC1Cc2ccccc2N1Cc1cc(=O)n2ccsc2n1 (stereo not drawn)	STAT3 act-1 145.7 | STAT3 act-2 152.2 | NFkB act STAT3ct inactive | STAT1 act-2 inactive
N#C/C(=C\c1ccc(-c2ccc(C(=O)O)cc2)o1)c1nc2ccccc2[nH]1	STAT3 act-1 189.4 | STAT3 act-2 204.6 | NFkB act STAT3ct 134.2 | STAT1 act-2 140.5
O=C(Nc1ccccc1C(F)(F)F)c1c(F)cccc1Cl	none
c1ccc2c(c1)CCCN2c1nc2ccccc2n2cnnc12	STAT3 act-1 164.4 | STAT3 act-2 162.7 | NFkB act STAT3ct inactive | STAT1 act-2 inactive
O=C(COc1ccc(Br)cc1)Nc1ccc(Cc2ccncc2)cc1	none
CSCC[C@H](NC(=O)OC(C)(C)C)c1nnc(SCc2cccc(F)c2)o1	STAT3 act-1 141.9 | STAT3 act-2 inactive | NFkB act STAT3ct inactive | STAT1 act-2 inactive
COc1cccc(Cn2c(C3CC3)nc3ccc(NC(=O)c4ccco4)cc3c2=O)c1	none
Cc1ccc(C(=O)N2CCN(C(=O)c3ccco3)CC2)cc1NC(=O)c1ccco1	none
Cc1ccc(NP(=O)(c2ccc(N(C)C)cc2NC(=O)c2cccs2)N2CCOCC2)cc1 (stereo not drawn)	STAT3 act-1 138.9 | STAT3 act-2 135.1 | NFkB act STAT3ct inactive | STAT1 act-2 inactive
Oc1ccc2ccccc2c1/C=N/Nc1ccccc1	STAT3 act-1 150.5 | STAT3 act-2 150.0 | NFkB act STAT3ct inactive | STAT1 act-2 inactive
Cc1ccc2cccc(N=Cc3c(C)[nH]n(-c4ccccc4)c3=O)c2n1	STAT3 act-1 137 | STAT3 act-2 135 | NFkB act STAT3ct inactive | STAT1 act-2 inactive
Nc1ccccc1Nc1cc(-c2ccccc2)nn1-c1ccccc1	none
O=C1N(c2ccccc2)C[C@@H]2C[C@@H](c3cc4ccccc4o3)N3CCC[C@@]123	STAT3 act-1 140.8 | STAT3 act-2 156.5 | NFkB act STAT3ct inactive | STAT1 act-2 inactive
O=C(/C=C/c1ccccc1)C1=C(O)C(=O)N(CCO)C1c1ccccc1[N+](=O)[O-] (stereo not drawn)	STAT3 act-1 143.7 | STAT3 act-2 152.0 | NFkB act STAT3ct inactive | STAT1 act-2 inactive
CCC(Sc1nc2c(c(=O)n1CC)SC(C)C2)C(=O)OC (stereo not drawn)	none
COc1ccc(C(=O)NCC(=O)NCC(=O)OCC(=O)C(C)(C)C)cc1	none
COC(=O)c1cnn2c1C(=O)N(Cc1cccs1)CC2	none
CCCC(=O)Nc1nc(-c2ccc(OC)cc2)cs1	none
COc1ccc(-n2c(N)c(-c3nc4ccccc4n3C)sc2=S)cc1	STAT3 act-1 147.9 | STAT3 act-2 172.6 | NFkB act STAT3ct inactive | STAT1 act-2 inactive
O=C(NC1CCCCC1)C(=S)NCCc1ccccc1	none
COc1ccccc1C(=O)Nc1cc2ccccc2oc1=O	STAT3 act-1 184 | STAT3 act-2 192 | NFkB act STAT3ct 135 | STAT1 act-2 166
Oc1ccc(Cl)cc1/C=C/c1ccc2cccc(O)c2n1	STAT3 act-1 166.5 | STAT3 act-2 155.6 | NFkB act STAT3ct inactive | STAT1 act-2 inactive
CC(Cc1cccnc1)NC(=O)c1ccccc1OC1CCN(S(C)(=O)=O)CC1 (stereo not drawn)	none
N/C(=N\OC(=O)c1cc(Cl)ccc1Cl)c1cccnc1	STAT3 act-1 163 | STAT3 act-2 152 | NFkB act STAT3ct 121 | STAT1 act-2 135
CCc1ccc(-n2c(=O)c3c(C)c(C(=O)N(C)C)sc3n(CC(=O)NCc3ccco3)c2=O)cc1	none
CCCN(CCC)S(=O)(=O)c1ccc(NC(=O)COc2ccccc2)cc1	none
O=c1c2ccccc2ncn1Cc1ccco1	STAT3 act-1 147.3 | STAT3 act-2 144.8 | NFkB act STAT3ct inactive | STAT1 act-2 inactive
COc1cc(OC)cc(C(=O)N[C@H](C(=O)OCC(=O)NC(=O)c2cccn2C)C(C)C)c1	none
CC(C)(C)c1ccc(OCC(=O)N/N=C/c2ccsc2)cc1	none
COc1ccc(C(=O)NN(C)c2nc(C(F)(F)F)nc3ccccc23)cc1	STAT3 act-1 156 | STAT3 act-2 inactive | NFkB act STAT3ct 165 | STAT1 act-2 inactive
O=C(Nc1ccc(-c2nc3ncccc3o2)cc1)c1ccc(Br)o1	none
COc1cc2ccccc2cc1C(=O)OCC(=O)N1CCOCC1	none
O=c1[nH]nc(Cc2ccc3ccccc3n2)c2ccccc12	STAT3 act-1 146.8 | STAT3 act-2 inactive | NFkB act STAT3ct inactive | STAT1 act-2 inactive
COC(=O)c1[nH]c2ccc(F)cc2c1NS(=O)(=O)c1ccc(OC)cc1OC	STAT3 act-1 142.5 | STAT3 act-2 inactive | NFkB act STAT3ct inactive | STAT1 act-2 inactive
COc1ccc(C2CC3(CC(C)(C)NC(=O)N3)Oc3cc(O)ccc32)cc1 (stereo not drawn)	STAT3 act-1 211.3 | STAT3 act-2 176.3 | NFkB act STAT3ct inactive | STAT1 act-2 inactive
Cc1ccc(NC(=O)C2=C(O)CCn3c2nc2ccccc23)cc1	STAT3 act-1 149.2 | STAT3 act-2 inactive | NFkB act STAT3ct inactive | STAT1 act-2 inactive
COc1cc(NC(=O)C(=O)NCCN2CCNCC2)c(OC)cc1Cl	none
CC(=O)c1cnc2c(-c3ccccc3)cnn2c1C	none
Cn1c(=O)oc2cc(S(=O)(=O)NCCC(=O)N3CCc4ccccc43)ccc21	STAT3 act-1 140.3 | STAT3 act-2 inactive | NFkB act STAT3ct inactive | STAT1 act-2 inactive

Screening data (PubChem BioAssay)
